# Screens from PubChem BioAssay.
# Only some compounds are listed: those with a hit (about 2.2% of all), similar ones and a draw of the others.
# NR2E3 ag-1 = inhibitors of NR2E3-RetCOR corepressor binding, primary screen, NR2E3 agonist project, biochemical, TR-FRET, GST-NR2E3, biotin-RetCOR; Photoreceptor-specific nuclear receptor (Homo sapiens), Q9Y5X4; 320,000 compounds, 0.12% hits; AID 2300, 2010; 1536-well; inhibition of corepressor binding, % at 4.78 µM;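 active = percent inhibition above the cutoff of mean plus 3 SD of all tested compounds, set per screening campaign, cut at about 20% in these data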;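 also: 0% = DMSO wells and 100% = biotin wells as full block of FRET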
# Target sequence (Q9Y5X4 whole entry, looked up): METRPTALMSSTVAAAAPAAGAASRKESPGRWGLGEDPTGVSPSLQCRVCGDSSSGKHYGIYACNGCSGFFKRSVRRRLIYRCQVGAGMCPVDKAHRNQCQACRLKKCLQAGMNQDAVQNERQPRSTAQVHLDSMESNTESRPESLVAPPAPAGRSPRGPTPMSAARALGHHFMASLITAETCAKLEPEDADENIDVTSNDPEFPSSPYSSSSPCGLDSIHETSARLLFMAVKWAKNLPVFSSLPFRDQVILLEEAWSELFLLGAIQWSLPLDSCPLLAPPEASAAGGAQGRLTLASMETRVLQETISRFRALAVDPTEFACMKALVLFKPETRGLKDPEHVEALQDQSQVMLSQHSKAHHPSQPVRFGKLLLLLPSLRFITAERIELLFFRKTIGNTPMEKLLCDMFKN
#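 Material: NR2E3–RetCOR corepressor complex | Quantity: 1.35 nM GST-tagged NR2E3 final | Schedule: 5 h at 4 °C | Replication: Singlicate compound wells | Reagent: RetCOR corepressor, biotinylated, 7 nM | Controls: Biotin wells as high control, 0.6% DMSO wells as low control | Signal: TR-FRET, Eu(K)-anti-GST donor, streptavidin-D2 acceptor, ex 340, em 617/671 nm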
# GAA850 FXN act = FXN promoter activators, primary screen, cell-based, luciferase luminescence, HEK293 lucGAA850; HEK293 lucGAA850 FXN promoter luciferase reporter, 24 h; percent of 10 µM SAHA response; 360,000 compounds, 0.56% hits; activation, % at 6 µM;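 active = activation above the average of all compounds screened plus 3 SD, cutoff fixed separately per campaign, cut at about 7.5% in these data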;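 also: 0% = DMSO wells and 100% = 10 µM SAHA wells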
# NR2E3 ag-2 = NR2E3 agonists in two-hybrid cells, primary screen, cell-based, luminescence, CHO-S, Gal4-NCOR/VP16-NR2E3; Photoreceptor-specific nuclear receptor (Homo sapiens), Q9Y5X4; inhibition of corepressor binding, % at 3.98 µM; AID 602229, 2012; 360,000 compounds, 0.35% hits; luciferase;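 active = inhibition above the mean of all tested compounds plus 3 SD, cut at about 70% in these data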;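 also: 0% = DMSO with NR2E3 transfected cells and 100% = cells lacking NR2E3 construct; higher means lower luciferase signal from less NR2E3 corepressor binding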
# GalR3 antagonist = GalR3 antagonists in HEK293 cells, primary screen, cell-based, fluorescence readout. 360,000 compounds, 0.44% hits. Galanin receptor type 3 (Homo sapiens), O60755. inhibition, % at 3 µM. HEK293 GalR3-CNG cAMP membrane potential fluorescence; galR3 body fused to GalR1 C-terminus;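 active = inhibition above the screen-wide average plus 3 SD, cut at about 13% in these data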;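 also: forskolin and galanin both at EC90 stimulate the cells; cAMP rise reported by CNG channel membrane potential dye signal; 0% = forskolin plus galanin with DMSO and 100% = forskolin alone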
# Target sequence (O60755 1-299 limits assumed): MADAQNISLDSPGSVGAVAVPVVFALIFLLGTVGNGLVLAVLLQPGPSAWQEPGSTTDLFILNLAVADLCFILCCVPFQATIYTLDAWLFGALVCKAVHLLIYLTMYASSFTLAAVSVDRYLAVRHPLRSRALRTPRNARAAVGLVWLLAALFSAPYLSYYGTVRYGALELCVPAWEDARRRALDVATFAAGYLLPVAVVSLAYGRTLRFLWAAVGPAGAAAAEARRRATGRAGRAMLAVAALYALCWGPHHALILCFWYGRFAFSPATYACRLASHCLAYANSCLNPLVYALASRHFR
# Env fusion inh = inhibitors of HIV-1 Env-driven cell-cell fusion, primary screen, HeLa-JRFL effector, CEM21 target cells, luciferase; inhibition, % at 12.3 µM; 360,000 compounds, 1.1% hits;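 active = mean replicate inhibition score of at least 50 and every replicate individually at or above 50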;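 also: 0% = plate neutral controls and 100% = maraviroc near 300 nM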
# V-ATPase pHluor = regulators of yeast V-ATPase proton pumping, primary screen, pHLuorin cytosolic pH fluorescence; S. cerevisiae; 350,000 compounds, 0.37% hits; response, % at 10 µM; AID 504577, 2011; in the data active = response mostly above about 7.3%, no sharp cut-off; inactive = mostly below about 5.4%; also: actives read high
# NR2E3 ag confirm = NR2E3 agonist confirmation in cells, cell-based, luminescence, CHO-S two-hybrid; inhibition, % at 3.98 µM; CHO-S mammalian two-hybrid NR2E3-NCOR, luciferase luminescence; 2,300 compounds, 51% hits; shares compounds with NR2E3 ag-2;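 active = average inhibition above a cutoff equal to the mean inhibition of all tested compounds plus one SD, cut at about 70% in these data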;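 also: 0% = DMSO in NR2E3 cells and 100% = DMSO in cells lacking NR2E3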
# VP16 counter = GAL4-VP16 reporter modulators, confirmation, counter-screen for NR2E3 agonist project, cell-based, luminescence, CHO-S, high throughput. shares compounds with NR2E3 ag-2. CHO-S GAL4-VP16 luciferase reporter. inhibition, % at 3.98 µM. 2,300 compounds, 29% hits. AID 624379, 2012;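 active = mean inhibition above a cutoff equal to the average over all tested compounds plus one standard deviation, cut at about 70% in these data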;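 also: luciferase from a UAS reporter driven by GAL4-VP16 transactivation; 0% = DMSO with VP16-transfected cells and 100% = DMSO with cells lacking VP16; higher means less reporter light so more repression of VP16 activity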
# An asterisk follows results filed as active; nt = not tested or not shown; [ ] = another dose, or the depositor's remark.
SMILES,NR2E3 ag-1,GAA850 FXN act,NR2E3 ag-2,GalR3 antagonist,Env fusion inh,V-ATPase pHluor,NR2E3 ag confirm,VP16 counter
Cc1cccc(C)c1OCc1cc(C(=O)N2CCC(c3ccncc3)CC2)no1,0,0,86*,2,-19,0,88*,53
C[C@@H]1CN([C@@H](C)CO)C(=O)Cc2cc(NC(=O)Nc3cccc4ccccc34)ccc2O[C@H]1CN(C)S(=O)(=O)c1cccs1,nt,nt,nt,nt,16[16.7 µM],nt,nt,nt
CCCN(CCC)c1nc(-c2ccccn2)nc2ccccc12,nt,-4,104*,-13,71*,-2,99*,85*
COc1ccc2sc(N(CCCN(C)C)C(=O)c3ccc(S(=O)(=O)N4CCCC4)cc3)nc2c1,0,3,12,6,-15,0,nt,nt
CCOc1ccc2nc(NC(=O)C3CCN(c4cnccn4)CC3)sc2c1,0,1,53,-3,-43,1,54,11
Cc1ccc(S(=O)(=O)CCC(=O)OCC(=O)N2CCN(S(=O)(=O)c3ccccc3)CC2)cc1,0,1,6,0,-8,1,nt,nt
COc1cc(/C=N/NC(=O)c2cccnc2)ccc1OCC(=O)Nc1c(C)cc(C)cc1C,-1,0,-4,1,3,0,nt,nt
COc1ccc(NC(=O)c2ccc(-c3ccccc3)cc2)cc1NS(=O)(=O)c1ccc(F)cc1,0,1,69,-8,46,-1,-5,21
O=C(O)c1ccc(OCc2ccc(C(=O)O)o2)cc1,-2,-1,-46,-10,-2,2,nt,nt
CCS(=O)(=O)N1CCC(c2nc(-c3ccc(C)cc3)no2)CC1,1,1,-37,-8,-51,4,nt,nt
CCOC(=O)c1ccc(S(=O)(=O)NC2CCC(C)CC2)cc1 (stereo not given),0,1,70,-5,nt,3,51,51
O=c1[nH][nH]c(-c2ccccc2)c1C=Nc1ccc(OC(F)(F)F)cc1,-1,1,67,-1,23,-1,34,0
Cc1c(C(C)NC(=O)c2cc(COc3cccc4cnccc34)on2)cnn1C (stereo not given),3,-3,72*,0,35,-3,53,61
Cc1cccc(OC(=O)NCCOC(=O)N(O)c2ccc(Cl)cc2)c1,3,-1,81*,1,nt,-10,83*,71*
CN1C(=O)c2cc(NS(C)(=O)=O)ccc2OC[C@H]2O[C@@H](CC(=O)NCc3ccc(-c4ccccc4)cc3)CC[C@H]21,nt,nt,nt,nt,4[16.7 µM],nt,nt,nt
COC(=O)c1cc(CSc2nc3ccccc3c(=O)n2C)oc1C,4,0,87*,-10,48,-5,83*,71*
O=C(NCC(c1ccco1)N1CCCC1)c1ccc(Cl)c(S(=O)(=O)N2CCc3ccccc32)c1 (stereo not given),1,-4,61,87*,5,13,50,50
S=C(NCc1ccccc1)Nc1cccc2cnccc12,-1,-4,66,-8,8,0,78*,60
Cc1c(C(=O)Nc2ccc(Oc3ccccc3)cc2)sc2nc3n(c(=O)c12)CCC3,-2,0,70,-6,nt,1,87*,54
Cc1cc(N/N=C/c2ccc(F)cc2)nc(-n2nc(C)cc2C)n1,-1,-3,94*,-4,0,0,3,25
Cc1nc2ccccc2cc1OCc1ccccc1,-1,-1,73*,-6,10,6,70*,66
Cc1onc(-c2ccccc2)c1C(=O)Nc1ncc([N+](=O)[O-])s1,-1,-2,101*,-6,72*,-3,99*,81*
COc1ccc(-c2cnc3c(NC=O)cc(-c4cc(OC)c(OC)c(OC)c4)cn23)cc1OC,nt,-1,40,4,7,nt,nt,nt
NC(=O)CC(NC(=O)c1ccc(Br)cc1)c1ccc(N2CCCCCC2)c([N+](=O)[O-])c1 (stereo not given),0,-1,48,2,-15,-13,17,27
Cc1ccc([C@H]2C(C(=O)O)=CC[C@@H](c3ccc(Cl)cc3)N2S(=O)(=O)c2ccccc2C)cc1,nt,0,48,nt,nt,-1,28,31
SMILES,NR2E3 ag-1,GAA850 FXN act,NR2E3 ag-2,GalR3 antagonist,Env fusion inh,V-ATPase pHluor,NR2E3 ag confirm,VP16 counter
NC(=S)NN=C1c2ccccc2-c2ccccc21,4,0,72*,-13,-35,-1,-4,-11
O=C1N[C@H](Cc2ccccc2)COC(=O)[C@H](Cc2ccc(F)cc2)CC/C=C/C[C@H]1CC(=O)N(CCO)Cc1ccccc1,nt,-4,56,-9,1,3,69,-1
CC(C)NC(=O)N(C)C[C@H]1OCCCC[C@@H](C)Oc2ccc(NC(=O)c3ccncc3)cc2C(=O)N([C@@H](C)CO)C[C@H]1C,nt,nt,nt,nt,-10[16.7 µM],nt,nt,nt
C[C@@]12C(=O)N(CC3CCCO3)CC(=O)N1[C@@H]1c3ccccc3OC[C@@H]1[C@@H]2c1ccccc1 (stereo not given in full),nt,3,-14,0,nt,1,nt,nt
Cc1sc2ncnc(NCC(C)(C)N3CCOCC3)c2c1C,2,0,91*,12,nt,1,80*,66
COC(=O)C[C@@H]1C[C@H]2c3cc(NC(=O)NC4CCCCC4)ccc3O[C@H]2[C@@H](CO)O1,nt,nt,nt,nt,4[16.7 µM],nt,nt,nt
Oc1ccc2ccccc2c1CN1CCCC1,-4,-1,-56,-4,-6,1,nt,nt
Cc1ccc(Nc2nc(NCc3cccs3)nc3ccsc23)c(C)c1,nt,-2,35,-6,24,nt,nt,nt
C[C@H](NC(=O)N(C)C[C@@H]1OCc2ccccc2-c2ccccc2C(=O)N([C@@H](C)CO)C[C@@H]1C)c1ccccc1,nt,nt,nt,nt,-6[16.7 µM],nt,nt,nt
COc1ccc(-c2ccc(C(C)=O)cc2)cc1[C@H]1[C@H]2C=CC[C@@H](C)[C@@H]2C(=O)N1Cc1ccccc1,5,1,1,-5,26,0,nt,nt
Cc1cccc(-c2noc(CCC(=O)NCc3ccco3)n2)c1,2,-2,-22,-2,nt,-4,nt,nt
CC(C)CCNC(=O)CN(Cc1ccco1)C(=O)c1snc(C(N)=O)c1N,-2,2,49,6,10,1,4,7
COC(=O)C[C@H]1C[C@@H]2c3cc(NS(=O)(=O)c4ccccc4)ccc3O[C@@H]2[C@H](CO)O1,nt,nt,nt,nt,30[16.7 µM],nt,nt,nt
COc1ccc(Cl)cc1NC(=O)CN(C)C(=O)c1ccc(N2CCCCCC2)c([N+](=O)[O-])c1,6,-3,70,-6,13,4,42,39
CC(C)NC(=O)Nc1ccc2c(c1)C(=O)N([C@@H](C)CO)C[C@@H](C)[C@@H](CN(C)C(=O)CCCN(C)C)OCCCC[C@H](C)O2,nt,nt,nt,nt,-9[16.7 µM],nt,nt,nt
Cc1ccccc1Oc1cc(NC(=O)CCCn2nc(C)c([N+](=O)[O-])c2C)cc([N+](=O)[O-])c1,-1,1,60,1,33,-3,66,41
CCC(=O)Nc1ccc2c(c1)C(=O)N(C)[C@H]1CC[C@H](CC(=O)N[C@@H](C)c3ccccc3)O[C@@H]1CO2,nt,nt,nt,nt,-7[16.7 µM],nt,nt,nt
